# Data reported in ChEMBL document CHEMBL1649392, “Synthesis of substituted 3-amino-N-phenyl-1H-indazole-1-carboxamides endowed with antiproliferative activity” (Eur J Med Chem, 2011).
# Columns and labels:
# Assay type in all cases: functional
# T47D = assay: Antiproliferative activity against human T47D cells after 48 hrs by sulforhodamine B assay
# Summary of the method: (§1)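 NCI 60-cell-line panel screen: single dose 10 µM first, then 5-dose testing (0.01, 0.1, … molar series). For each line, GI50 is the molar concentration giving 50% inhibition of net cell growth, TGI gives total inhibition of net growth, and LC50 gives 50% net cell death. Method follows the NCI DTP protocol.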
# [1] = Antiproliferative activity against human […] cells after 48 hrs by sulforhodamine B assay; conditions: for CC50: read-out: LC50 (the source's name)
# Summary of the method: (§2)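 NCI 60-cell-line panel covering nine cancer types (leukemia, non-small cell lung, colon, CNS, melanoma, ovarian, renal, prostate, breast). Compounds were first tested at a single dose, then in a five-dose screen (series starting 0.01, 0.1 …) if they met NCI threshold criteria. Reported per line: GI50 (molar concentration inhibiting 50% net growth), TGI (total growth inhibition) and LC50 (50% net cell death).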
# HOP-62 = assay: Antiproliferative activity against human HOP62 cells after 48 hrs by sulforhodamine B assay; conditions: HOP-62, 48 h; summary of the method: as §2
# NCI-H226 = assay: Antiproliferative activity against human NCI-H226 cells after 48 hrs by sulforhodamine B assay; conditions: NCI-H226, 48 h; for CC50: read-out: LC50 (the source's name); summary of the method: as §2
# NCI-H23 = assay: Antiproliferative activity against human NCI-H23 cells after 48 hrs by sulforhodamine B assay; conditions: NCI-H23, 48 h; for CC50: read-out: LC50 (the source's name); summary of the method: as §2
# NCI-H460 = assay: Antiproliferative activity against human NCI-H460 cells after 48 hrs by sulforhodamine B assay; conditions: NCI-H460, 48 h; summary of the method: as §2
# SF-295 = assay: Antiproliferative activity against human SF295 cells after 48 hrs by sulforhodamine B assay; conditions: SF-295, 48 h; summary of the method: as §2
# SF-539 = assay: Antiproliferative activity against human SF539 cells after 48 hrs by sulforhodamine B assay; conditions: SF-539, 48 h; for CC50: read-out: LC50 (the source's name); summary of the method: as §2
# U-251 = assay: Antiproliferative activity against human U251 cells after 48 hrs by sulforhodamine B assay; conditions: U-251, 48 h; summary of the method: as §1
# Malme-3M = assay: Antiproliferative activity against human MALME-3M cells after 48 hrs by sulforhodamine B assay; summary of the method: as §2
# M14 = assay: Antiproliferative activity against human M14 cells after 48 hrs by sulforhodamine B assay; conditions: M14, 48 h; for CC50: read-out: LC50 (the source's name); summary of the method: as §2
# SK-MEL-2 = assay: Antiproliferative activity against human SK-MEL-2 cells after 48 hrs by sulforhodamine B assay; conditions: SK-MEL-2, 48 h; for CC50: read-out: LC50 (the source's name); summary of the method: as §2
# 786-0 = assay: Antiproliferative activity against human 786-0 cells after 48 hrs by sulforhodamine B assay; conditions: 786-0, 48 h; for CC50: read-out: LC50 (the source's name); summary of the method: as §2
# A498 = assay: Antiproliferative activity against human A498 cells after 48 hrs by sulforhodamine B assay; conditions: A498, 48 h; for CC50: read-out: LC50 (the source's name); summary of the method: as §2
# TK-10 = assay: Antiproliferative activity against human TK10 cells after 48 hrs by sulforhodamine B assay; conditions: TK-10, 48 h; for CC50: read-out: LC50 (the source's name); summary of the method: as §1
# PC-3 = assay: Antiproliferative activity against human PC3 cells after 48 hrs by sulforhodamine B assay; conditions: PC-3, 48 h; for CC50: read-out: LC50 (the source's name); summary of the method: as §2
# DU-145 = assay: Antiproliferative activity against human DU145 cells after 48 hrs by sulforhodamine B assay; conditions: DU-145, 48 h; for CC50: read-out: LC50 (the source's name); summary of the method: as §2
# MDA-MB-231 = assay: Antiproliferative activity against human MDA-MB-231 cells after 48 hrs by sulforhodamine B assay; conditions: MDA-MB-231, 48 h; for CC50: read-out: LC50 (the source's name); summary of the method: as §2
# BT-549 = assay: Antiproliferative activity against human BT549 cells after 48 hrs by sulforhodamine B assay; conditions: BT-549, 48 h; for CC50: read-out: LC50 (the source's name); summary of the method: as §2
# CCRF-CEM = assay: Antiproliferative activity against human CCRF-CEM cells after 48 hrs by sulforhodamine B assay; summary of the method: as §2
# HL-60(TB) = assay: Antiproliferative activity against human HL-60(TB) cells after 48 hrs by sulforhodamine B assay; conditions: HL-60, 48 h
# Summary of the method: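 Tested by the National Cancer Institute in its full tumour cell panel covering nine cancer types, including leukemia. Compounds were first screened at a single dose. Those passing the preset inhibition threshold then went to a 5-dose screen. GI50 is the molar concentration giving 50% inhibition of net cell growth; TGI and LC50 were also derived.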
# HT-29 = assay: Antiproliferative activity against human HT-29 cells after 48 hrs by sulforhodamine B assay; conditions: HT-29, 48 h; summary of the method: as §2
# LOX IMVI = assay: Antiproliferative activity against human LOXIMVI cells after 48 hrs by sulforhodamine B assay; summary of the method: as §2
# MDA-MB-435 = assay: Antiproliferative activity against human MDA-MB-435 cells after 48 hrs by sulforhodamine B assay; conditions: MDA-MB-435, 48 h; summary of the method: as §2
# SK-MEL-5 = assay: Antiproliferative activity against human SK-MEL-5 cells after 48 hrs by sulforhodamine B assay; conditions: SK-MEL-5, 48 h; summary of the method: as §2
# NCI/ADR-RES = assay: Antiproliferative activity against human NCI/ADR-RES cells after 48 hrs by sulforhodamine B assay; summary of the method: as §2
# MCF7 = assay: Antiproliferative activity against human MCF7 cells after 48 hrs by sulforhodamine B assay; conditions: MCF7, 48 h; summary of the method: as §2
# [2] = read-out: LC50 (the source's name)
smiles,measurement,setting,value
Nc1nn(C(=O)Nc2ccc(Cc3ccccc3)cc2)c2ccccc12,LC50 (concentration giving 50% net cell death),T47D,> 100 µM
same,TGI,T47D,> 100 µM
same,GI50,[1],1.86 µM
same,TGI,[1],25.8 µM
same,CC50,[1],84 µM
same,LC50 (concentration causing 50% net cell death),HOP-62,> 100 µM
same,TGI,HOP-62,46.5 µM
same,TGI,NCI-H226,58.2 µM
same,CC50,NCI-H226,> 100 µM
same,TGI,NCI-H23,83.5 µM
same,CC50,NCI-H23,> 100 µM
same,TGI,NCI-H460,13 µM
same,GI50,SF-295,0.53 µM
same,LC50,SF-295,> 100 µM
same,TGI,SF-295,> 100 µM
same,CC50,SF-539,> 100 µM
same,LC50 (concentration giving 50% net cell death),U-251,65.9 µM
same,TGI,U-251,30.2 µM
same,LC50 (concentration causing 50% net cell death),Malme-3M,> 100 µM
same,TGI,Malme-3M,64.1 µM
same,TGI,M14,> 100 µM
same,CC50,M14,> 100 µM
same,TGI,SK-MEL-2,> 100 µM
same,CC50,SK-MEL-2,> 100 µM
same,TGI,786-0,26.2 µM
same,CC50,786-0,92.7 µM
same,TGI,A498,31.5 µM
same,CC50,A498,59.6 µM
same,TGI,TK-10,> 100 µM
same,CC50,TK-10,> 100 µM
same,TGI,PC-3,51.1 µM
same,CC50,PC-3,> 100 µM
same,CC50,DU-145,> 100 µM
same,CC50,MDA-MB-231,> 100 µM
same,TGI,BT-549,39.6 µM
same,CC50,BT-549,> 100 µM
Nc1ccc2c(c1)c(N)nn2C(=O)Nc1ccc(Cc2ccccc2)cc1,GI50,T47D,5.8 µM
same,LC50 (concentration giving 50% net cell death),T47D,66 µM
same,TGI,T47D,22.8 µM
same,GI50,CCRF-CEM,2.07 µM
same,LC50 (concentration causing 50% net cell death),CCRF-CEM,> 100 µM
same,TGI,CCRF-CEM,18.8 µM
same,GI50,HL-60(TB),3.46 µM
same,TGI,HL-60(TB),17.2 µM
same,CC50,HL-60(TB); [2],72.2 µM
same,GI50,[1],5.14 µM
same,TGI,[1],35 µM
same,CC50,[1],> 100 µM
same,GI50,HOP-62,11.2 µM
same,LC50 (concentration causing 50% net cell death),HOP-62,65.3 µM
same,TGI,HOP-62,27 µM
same,GI50,NCI-H226,16.1 µM
same,TGI,NCI-H226,38.3 µM
same,CC50,NCI-H226,91.4 µM
same,GI50,NCI-H23,16.9 µM
same,TGI,NCI-H23,39.5 µM
same,CC50,NCI-H23,92.4 µM
same,GI50,NCI-H460,4.64 µM
same,TGI,NCI-H460,23.8 µM
same,CC50,NCI-H460; [2],> 100 µM
same,GI50,HT-29,4.51 µM
same,LC50 (concentration giving 50% net cell death),HT-29,46 µM
same,TGI,HT-29,17.2 µM
same,GI50,SF-295,3.96 µM
same,LC50,SF-295,45.4 µM
same,TGI,SF-295,15.1 µM
same,GI50,SF-539,8.7 µM
same,TGI,SF-539,22.1 µM
same,CC50,SF-539,51.8 µM
same,GI50,U-251,6.53 µM
same,LC50 (concentration giving 50% net cell death),U-251,52 µM
same,TGI,U-251,20.9 µM
same,GI50,LOX IMVI,3.38 µM
same,LC50 (concentration causing 50% net cell death),LOX IMVI,46.7 µM
same,TGI,LOX IMVI,16 µM
same,GI50,Malme-3M,18 µM
same,LC50 (concentration causing 50% net cell death),Malme-3M,> 100 µM
same,TGI,Malme-3M,89.8 µM
same,GI50,M14,4.59 µM
same,TGI,M14,17.8 µM
same,CC50,M14,51.9 µM
same,GI50,MDA-MB-435,7.36 µM
same,TGI,MDA-MB-435,23.8 µM
same,CC50,MDA-MB-435; [2],65.5 µM
same,GI50,SK-MEL-2,26.1 µM
same,TGI,SK-MEL-2,48.5 µM
same,CC50,SK-MEL-2,90.1 µM
same,GI50,SK-MEL-5,6.52 µM
same,TGI,SK-MEL-5,19.8 µM
same,CC50,SK-MEL-5; [2],46.4 µM
same,GI50,NCI/ADR-RES,17.4 µM
same,TGI,NCI/ADR-RES,75.1 µM
same,CC50,NCI/ADR-RES; [2],> 100 µM
same,GI50,786-0,12.4 µM
same,TGI,786-0,25.9 µM
same,CC50,786-0,54.3 µM
same,GI50,A498,14.4 µM
same,TGI,A498,28.4 µM
same,CC50,A498,56.1 µM
same,GI50,TK-10,19.4 µM
same,TGI,TK-10,46 µM
same,CC50,TK-10,> 100 µM
same,GI50,PC-3,4.33 µM
same,TGI,PC-3,24 µM
same,CC50,PC-3,87 µM
same,GI50,DU-145,10.9 µM
same,TGI,DU-145,24 µM
same,CC50,DU-145,52.6 µM
same,GI50,MCF7,6.92 µM
same,TGI,MCF7,26.5 µM
same,CC50,MCF7; [2],85.4 µM
same,GI50,MDA-MB-231,7.74 µM
same,TGI,MDA-MB-231,22.7 µM
same,CC50,MDA-MB-231,54.3 µM
same,GI50,BT-549,14.6 µM
same,TGI,BT-549,33.5 µM
same,CC50,BT-549,76.7 µM
